One block for each compound: values may come before it.
Experiments:
[1] = tested on: K562; test: Cytotoxicity against human K562 cells after 5 days by MTT assay; assay type: functional, cell-based; settings: K562, 120 h
Method in brief: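 K562 chronic myelogenous leukemia cells grown in antibiotic-free RPMI with 2-mercaptoethanol (2 μM), L-glutamine (2 mM) and 10% FCS, seeded at ca 40,000 cells/mL. DMSO-dissolved drug added as a serial dilution series, with a drug-free control. Incubated 37 °C, 5% CO2. MTT (3 mg/mL in PBS) added for 3 h, formazan dissolved in DMSO, OD read at 540 and 690 nm. IC50 derived graphically as percentage of control growth.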

[2] = target: Tubulin (Sus scrofa, UniProt P02554+P02550); test: Inhibition of pig brain tubulin polymerization
Method in brief: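 Porcine brain tubulin stored at -78 °C. Mixed with Mes buffer (0.1 M Mes, 1 mM EGTA, 0.5 mM MgCl2, pH 6.6) and GTP (stock 5 mM) plus drug in DMSO, in a plate prechilled 30 min at 4 °C. Absorbance at 350 nm followed 60 min at 25 °C against drug-only blanks and untreated controls. IC50 derived graphically as percentage of control assembly.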

[3] = tested on: MDA-MB-231; test: Cytotoxicity against human MDA-MB-231 cells assessed as [3H]thymidine incorporation after 72 hrs by microplate scintillation counter; assay type: functional, cell-based
Method in brief: (§1)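 RPMI 1640 with 2 mM L-glutamine, plus 5% FCS (WM35, WM239) or 10% FCS (SKOV, OVCAR, MDA-MB231, SK-BR 3); SK-BR 3 medium also had 12,5 µM insulin. 1 µCi [3H]thymidine label for the final 24 h. Controls got solvent-only medium. Values are medians of three experiments.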

[4] = Cytotoxicity against human SKOV cells assessed as [3H]thymidine incorporation after 72 hrs by microplate scintillation counter; assay type: functional, cell-based; method in brief: as §1
[5] = Cytotoxicity against human WM35 cells assessed as [3H]thymidine incorporation after 72 hrs by microplate scintillation counter; assay type: functional, cell-based; method in brief: as §1
[6] = tested on: OVCAR; test: Cytotoxicity against human OVCAR cells assessed as [3H]thymidine incorporation after 72 hrs by microplate scintillation counter; assay type: functional, cell-based; method in brief: as §1
[7] = tested on: SK-BR-3; test: Cytotoxicity against human SK-BR3 cells assessed as [3H]thymidine incorporation after 72 hrs by microplate scintillation counter; assay type: functional, cell-based; method in brief: as §1
[8] = Cytotoxicity against human WM239 cells assessed as [3H]thymidine incorporation after 72 hrs by microplate scintillation counter; assay type: functional, cell-based; method in brief: as §1

SMILES: COc1ccc(-c2cn(-c3cc(OC)c(OC)c(OC)c3)nn2)cc1[N+](=O)[O-]
IC50 [1]: > 10000 nM

IC50 [2]: > 20000 nM
SMILES: COc1ccc(-n2nncc2-c2cc(OC)c(OC)c(OC)c2)cc1N
IC50 [1]: 570 nM

IC50 [2]: 7000 nM
SMILES: COc1ccc(-c2cnnn2-c2cc(OC)c(OC)c(OC)c2)cc1
IC50 [1]: 27 nM

IC50 [2]: 12600 nM
SMILES: COc1ccc(-c2cnnn2-c2cc(OC)c(OC)c(OC)c2)cc1O

IC50 [2]: > 20000 nM
SMILES: COc1ccc(-c2cnnn2-c2cc(OC)c(OC)c(OC)c2)cc1[N+](=O)[O-]
IC50 [1]: 460 nM

SMILES: COc1ccc(-c2cnnn2-c2cc(OC)c(OC)c(OC)c2)cc1N
IC50 [2]: 4800 nM
IC50 [3]: > 10 nM
IC50 [4]: 4.9 nM
IC50 [5]: 3.9 nM
IC50 [6]: 4.7 nM
IC50 [7]: 4 nM
IC50 [8]: 5.1 nM
IC50 [1]: 11 nM

SMILES: COc1ccc(-n2nncc2-c2cc(OC)c(OC)c(OC)c2)cc1
IC50 [1]: 4000 nM

IC50 [2]: > 20000 nM
SMILES: COc1ccc(-c2cn(-c3cc(OC)c(OC)c(OC)c3)nn2)cc1N
IC50 [1]: 1300 nM

SMILES: COc1ccc(-n2nncc2-c2cc(OC)c(OC)c(OC)c2)cc1Br
IC50 [1]: 3600 nM

IC50 [2]: 14000 nM
SMILES: COc1ccc(-n2nncc2-c2cc(OC)c(OC)c(OC)c2)cc1O
IC50 [1]: 410 nM

SMILES: COc1ccc(-c2cnnn2-c2cc(OC)c(OC)c(OC)c2)cc1Br
IC50 [2]: > 20000 nM
IC50 [1]: 57 nM

SMILES: COc1ccc(-n2nncc2-c2cc(OC)c(OC)c(OC)c2)cc1[N+](=O)[O-]
IC50 [1]: > 10000 nM

SMILES: COc1ccc(/C=C\c2cc(OC)c(OC)c(OC)c2)cc1O [COMBRETASTATIN A4]
IC50 [3]: 6 nM
IC50 [4]: 3.3 nM
IC50 [5]: 2.5 nM
IC50 [6]: 3.3 nM
IC50 [7]: 5.1 nM
IC50 [8]: 2.8 nM
IC50 [1]: 10 nM
